pIC50: −log10 of the molar value. Positions of bridges follow the written chain, without caps; N, C: chain ends. Residues, ends and D or L forms follow the SMILES beside them.

Chain of Sodium channel protein type 5 subunit alpha (Q14524 whole entry): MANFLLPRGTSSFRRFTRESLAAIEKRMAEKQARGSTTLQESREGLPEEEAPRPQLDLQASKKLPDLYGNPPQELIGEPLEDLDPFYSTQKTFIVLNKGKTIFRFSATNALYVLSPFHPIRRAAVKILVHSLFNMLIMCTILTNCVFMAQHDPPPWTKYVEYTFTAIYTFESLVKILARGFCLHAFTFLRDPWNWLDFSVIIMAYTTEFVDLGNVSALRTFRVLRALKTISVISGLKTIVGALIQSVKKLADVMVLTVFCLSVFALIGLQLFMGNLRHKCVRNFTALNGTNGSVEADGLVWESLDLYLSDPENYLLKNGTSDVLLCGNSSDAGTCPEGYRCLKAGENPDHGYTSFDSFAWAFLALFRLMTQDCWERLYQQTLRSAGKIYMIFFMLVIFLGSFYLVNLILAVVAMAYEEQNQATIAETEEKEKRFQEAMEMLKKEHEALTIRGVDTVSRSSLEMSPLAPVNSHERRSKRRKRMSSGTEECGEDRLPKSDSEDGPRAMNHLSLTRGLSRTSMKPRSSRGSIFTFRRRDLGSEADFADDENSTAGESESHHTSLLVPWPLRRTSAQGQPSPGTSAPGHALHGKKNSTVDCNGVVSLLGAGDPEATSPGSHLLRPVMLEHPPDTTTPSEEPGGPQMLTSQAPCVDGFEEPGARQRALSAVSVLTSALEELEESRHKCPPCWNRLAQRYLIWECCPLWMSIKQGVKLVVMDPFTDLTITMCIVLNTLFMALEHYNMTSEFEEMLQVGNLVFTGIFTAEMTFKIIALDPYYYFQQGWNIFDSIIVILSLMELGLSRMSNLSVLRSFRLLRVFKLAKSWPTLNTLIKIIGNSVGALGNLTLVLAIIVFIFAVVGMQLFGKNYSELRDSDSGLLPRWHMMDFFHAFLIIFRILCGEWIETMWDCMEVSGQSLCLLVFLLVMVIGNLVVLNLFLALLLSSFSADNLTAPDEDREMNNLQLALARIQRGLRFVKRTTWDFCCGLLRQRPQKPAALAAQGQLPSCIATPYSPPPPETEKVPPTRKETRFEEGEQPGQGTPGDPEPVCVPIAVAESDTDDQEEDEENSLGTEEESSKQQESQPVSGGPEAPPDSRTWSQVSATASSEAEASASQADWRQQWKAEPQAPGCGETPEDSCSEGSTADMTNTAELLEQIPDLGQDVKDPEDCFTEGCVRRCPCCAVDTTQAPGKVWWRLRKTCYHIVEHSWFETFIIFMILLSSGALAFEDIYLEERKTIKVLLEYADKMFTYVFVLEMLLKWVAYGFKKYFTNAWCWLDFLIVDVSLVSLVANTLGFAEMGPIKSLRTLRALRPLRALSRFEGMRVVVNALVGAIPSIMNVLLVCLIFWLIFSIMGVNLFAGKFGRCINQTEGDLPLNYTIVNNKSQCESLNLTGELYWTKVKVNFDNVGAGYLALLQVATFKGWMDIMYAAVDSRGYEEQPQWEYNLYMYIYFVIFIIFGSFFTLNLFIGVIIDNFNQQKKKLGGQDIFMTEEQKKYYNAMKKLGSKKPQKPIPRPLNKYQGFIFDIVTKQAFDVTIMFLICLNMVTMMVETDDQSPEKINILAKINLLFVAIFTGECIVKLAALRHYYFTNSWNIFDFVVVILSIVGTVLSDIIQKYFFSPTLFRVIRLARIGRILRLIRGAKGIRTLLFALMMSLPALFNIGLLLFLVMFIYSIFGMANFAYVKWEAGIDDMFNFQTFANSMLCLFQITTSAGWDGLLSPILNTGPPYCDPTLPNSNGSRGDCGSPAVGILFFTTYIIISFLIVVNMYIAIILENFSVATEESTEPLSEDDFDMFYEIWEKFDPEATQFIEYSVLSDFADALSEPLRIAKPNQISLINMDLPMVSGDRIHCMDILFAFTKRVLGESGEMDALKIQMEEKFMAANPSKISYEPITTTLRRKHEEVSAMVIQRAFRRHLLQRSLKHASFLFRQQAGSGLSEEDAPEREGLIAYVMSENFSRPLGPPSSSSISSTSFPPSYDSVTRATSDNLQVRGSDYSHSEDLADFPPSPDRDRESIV

The test concerns the target Sodium channel protein type 5 subunit alpha (Homo sapiens, UniProt Q14524). The experiment in a line: Inhibition of human Nav1.5 expressed in HEK293 cells assessed as inward peak current by ion-works quattro patch clamp electrophysiology method. It counts as cell-based. Summed up: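 Stable HEK293 line expressing human NaV1.5, recorded by population patch clamp on the IonWorks Quattro.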
A general note: In patch-clamp work, channel activity is measured electrically.
By pIC50 is commonly meant the IC50 on a negative log10 scale, so that one unit is a factor of ten. Take `CC[C@H](C)[C@@H]1NC(=O)[C@@H]2CSSC[C@@H]3NC(=O)[C@H](C(C)C)NC(=O)[C@H](CC(C)C)NC(=O)[C@H](CC(N)=O)NC(=O)[C@@H]4CCCN4C(=O)[C@H](CCCNC(=N)N)NC(=O)[C@H](CSSC[C@H](NC(=O)[C@@H](N)CC(=O)O)C(=O)N[C@@H](CC(C)C)C(=O)NCC(=O)N[C@@H](Cc4ccccc4)C(=O)N[C@@H](CCSC)C(=O)N[C@@H](CCCNC(=N)N)C(=O)N[C@@H](CCCCN)C(=O)N2)NC(=O)[C@H](CSSC[C@@H](C(=O)N[C@@H](CCCCN)C(=O)N[C@@H](Cc2ccc(O)cc2)C(=O)N[C@H](C(=O)N[C@@H](Cc2ccccc2)C(N)=O)C(C)C)NC(=O)[C@H](Cc2c[nH]c4ccccc24)NC(=O)[C@H](CCC(=O)O)NC(=O)[C@H](Cc2cnc[nH]2)NC(=O)[C@H]([C@@H](C)O)NC(=O)[C@H](CCCNC(=N)N)NC(=O)[C@H](CO)NC3=O)NC(=O)[C@H](CCCCN)NC(=O)[C@H](CC(=O)O)NC(=O)[C@H](CC(N)=O)NC(=O)[C@H](CC(=O)O)NC(=O)[C@@H]2CCCN2C1=O` (H-DCLGFMRKCIPDNDKCCRPNLVCSRTHEWCKYVF-NH2; disulfide 2-17, 9-23, 16-30): the pIC50 was below 5.30.
For the compound `CC[C@H](C)[C@@H]1NC(=O)[C@@H]2CSSC[C@@H]3NC(=O)[C@H](C(C)C)NC(=O)[C@H](CC(C)C)NC(=O)[C@H](CC(N)=O)NC(=O)[C@@H]4CCCN4C(=O)[C@H](CCCNC(=N)N)NC(=O)[C@H](CSSC[C@H](NC(=O)[C@@H](N)CC(=O)O)C(=O)N[C@@H](CC(C)C)C(=O)NCC(=O)N[C@@H](Cc4ccccc4)C(=O)N[C@@H](CCSC)C(=O)N[C@@H](CCCNC(=N)N)C(=O)N[C@@H](CCCCN)C(=O)N2)NC(=O)[C@H](CSSC[C@@H](C(=O)N[C@@H](CCCCN)C(=O)N[C@@H](CCCNC(=N)N)C(=O)N[C@H](C(=O)N[C@@H](Cc2ccccc2)C(N)=O)C(C)C)NC(=O)[C@H](Cc2c[nH]c4ccccc24)NC(=O)[C@H](CCCCN)NC(=O)[C@H](Cc2cnc[nH]2)NC(=O)[C@H]([C@@H](C)O)NC(=O)[C@H](CCCNC(=N)N)NC(=O)[C@H](CO)NC3=O)NC(=O)[C@H](CCCCN)NC(=O)[C@H](CC(=O)O)NC(=O)[C@H](CC(N)=O)NC(=O)[C@H](CC(=O)O)NC(=O)[C@@H]2CCCN2C1=O` (H-DCLGFMRKCIPDNDKCCRPNLVCSRTHKWCKRVF-NH2; disulfide 2-17, 9-23, 16-30), the pIC50 is below 5.30.
Consider `CC[C@H](C)[C@@H]1NC(=O)[C@@H]2CSSC[C@@H]3NC(=O)[C@H](C(C)C)NC(=O)[C@H](CC(C)C)NC(=O)[C@H](CC(N)=O)NC(=O)[C@@H]4CCCN4C(=O)[C@H](CCCNC(=N)N)NC(=O)[C@H](CSSC[C@H](NC(=O)[C@@H](N)CC(=O)O)C(=O)N[C@@H](CC(C)C)C(=O)NCC(=O)N[C@@H](Cc4ccccc4)C(=O)N[C@@H](CCSC)C(=O)N[C@@H](CCCNC(=N)N)C(=O)N[C@@H](CCCCN)C(=O)N2)NC(=O)[C@H](CSSC[C@@H](C(=O)N[C@@H](CCCCN)C(=O)N[C@@H](Cc2ccc(O)cc2)C(N)=O)NC(=O)[C@H](Cc2c[nH]c4ccccc24)NC(=O)[C@H](CCCCN)NC(=O)[C@H](Cc2cnc[nH]2)NC(=O)[C@H]([C@@H](C)O)NC(=O)[C@H](CCCNC(=N)N)NC(=O)[C@H](CO)NC3=O)NC(=O)[C@H](CCCCN)NC(=O)[C@H](CC(=O)O)NC(=O)[C@H](CC(N)=O)NC(=O)[C@H](CC(=O)O)NC(=O)[C@@H]2CCCN2C1=O` (H-DCLGFMRKCIPDNDKCCRPNLVCSRTHKWCKY-NH2; disulfide 2-17, 9-23, 16-30), for which the pIC50 is below 5.30.
Then `CC[C@H](C)[C@@H]1NC(=O)[C@@H]2CSSC[C@@H]3NC(=O)[C@H](C(C)C)NC(=O)[C@H](CC(C)C)NC(=O)[C@H](CC(N)=O)NC(=O)[C@@H]4CCCN4C(=O)[C@H](CCCNC(=N)N)NC(=O)[C@H](CSSC[C@H](NC(=O)[C@@H](N)CC(=O)O)C(=O)N[C@@H](CC(C)C)C(=O)NCC(=O)N[C@@H](Cc4ccccc4)C(=O)N[C@@H](CCSC)C(=O)N[C@@H](CCCNC(=N)N)C(=O)N[C@@H](CCCCN)C(=O)N2)NC(=O)[C@H](CSSC[C@@H](C(=O)N[C@@H](CCCCN)C(=O)N[C@@H](Cc2ccc(O)cc2)C(=O)N[C@@H](CCC(=O)O)C(=O)N[C@@H](Cc2ccccc2)C(N)=O)NC(=O)[C@H](Cc2c[nH]c4ccccc24)NC(=O)[C@H](CCCCN)NC(=O)[C@H](Cc2cnc[nH]2)NC(=O)[C@H]([C@@H](C)O)NC(=O)[C@H](CCCNC(=N)N)NC(=O)[C@H](CO)NC3=O)NC(=O)[C@H](CCCCN)NC(=O)[C@H](CC(=O)O)NC(=O)[C@H](CC(N)=O)NC(=O)[C@H](CC(=O)O)NC(=O)[C@@H]2CCCN2C1=O` (H-DCLGFMRKCIPDNDKCCRPNLVCSRTHKWCKYEF-NH2; disulfide 2-17, 9-23, 16-30), with below 5.30.
In the case of `CC[C@H](C)[C@@H]1NC(=O)[C@@H]2CSSC[C@@H]3NC(=O)[C@H](C(C)C)NC(=O)[C@H](CC(C)C)NC(=O)[C@H](CC(N)=O)NC(=O)[C@@H]4CCCN4C(=O)[C@H](CCCNC(=N)N)NC(=O)[C@H](CSSC[C@H](NC(=O)[C@@H](N)CC(=O)O)C(=O)N[C@@H](CC(C)C)C(=O)NCC(=O)N[C@@H](Cc4ccccc4)C(=O)N[C@@H](CCSC)C(=O)N[C@@H](CCCNC(=N)N)C(=O)N[C@@H](CCCCN)C(=O)N2)NC(=O)[C@H](CSSC[C@@H](C(=O)N[C@@H](CCCCN)C(=O)N[C@@H](Cc2ccc(O)cc2)C(=O)N[C@@H](CCCNC(=N)N)C(=O)N[C@@H](Cc2ccccc2)C(N)=O)NC(=O)[C@H](Cc2c[nH]c4ccccc24)NC(=O)[C@H](CCCCN)NC(=O)[C@H](Cc2cnc[nH]2)NC(=O)[C@H]([C@@H](C)O)NC(=O)[C@H](CCCNC(=N)N)NC(=O)[C@H](CO)NC3=O)NC(=O)[C@H](CCCCN)NC(=O)[C@H](CC(=O)O)NC(=O)[C@H](CC(N)=O)NC(=O)[C@H](CC(=O)O)NC(=O)[C@@H]2CCCN2C1=O` (H-DCLGFMRKCIPDNDKCCRPNLVCSRTHKWCKYRF-NH2; disulfide 2-17, 9-23, 16-30) it was below 5.30; in that of `CC[C@H](C)[C@@H]1NC(=O)[C@@H]2CSSC[C@@H]3NC(=O)[C@H](C(C)C)NC(=O)[C@H](CC(C)C)NC(=O)[C@H](CC(N)=O)NC(=O)[C@@H]4CCCN4C(=O)[C@H](CCCNC(=N)N)NC(=O)[C@H](CSSC[C@H](NC(=O)[C@@H](N)CC(=O)O)C(=O)N[C@@H](CC(C)C)C(=O)NCC(=O)N[C@@H](Cc4ccccc4)C(=O)N[C@@H](CCSC)C(=O)N[C@@H](CCCNC(=N)N)C(=O)N[C@@H](CCCCN)C(=O)N2)NC(=O)[C@H](CSSC[C@@H](C(=O)N[C@@H](CCCCN)C(=O)N[C@@H](Cc2ccc(O)cc2)C(=O)N[C@H](C(N)=O)C(C)C)NC(=O)[C@H](Cc2c[nH]c4ccccc24)NC(=O)[C@H](CCCCN)NC(=O)[C@H](Cc2cnc[nH]2)NC(=O)[C@H]([C@@H](C)O)NC(=O)[C@H](CCCNC(=N)N)NC(=O)[C@H](CO)NC3=O)NC(=O)[C@H](CCCCN)NC(=O)[C@H](CC(=O)O)NC(=O)[C@H](CC(N)=O)NC(=O)[C@H](CC(=O)O)NC(=O)[C@@H]2CCCN2C1=O` (H-DCLGFMRKCIPDNDKCCRPNLVCSRTHKWCKYV-NH2; disulfide 2-17, 9-23, 16-30), below 5.30.
Consider `CC[C@H](C)[C@@H]1NC(=O)[C@@H]2CSSC[C@@H]3NC(=O)[C@H](C(C)C)NC(=O)[C@H](CC(C)C)NC(=O)[C@H](CC(N)=O)NC(=O)[C@@H]4CCCN4C(=O)[C@H](CCCNC(=N)N)NC(=O)[C@H](CSSC[C@H](NC(=O)[C@@H](N)CC(=O)O)C(=O)N[C@@H](CC(C)C)C(=O)NCC(=O)N[C@@H](Cc4ccccc4)C(=O)N[C@@H](CCSC)C(=O)N[C@@H](CCCNC(=N)N)C(=O)N[C@@H](CCCCN)C(=O)N2)NC(=O)[C@H](CSSC[C@@H](C(=O)N[C@@H](CCCCN)C(=O)N[C@@H](Cc2ccc(O)cc2)C(=O)N[C@@H](Cc2c[nH]c4ccccc24)C(=O)N[C@@H](Cc2ccccc2)C(N)=O)NC(=O)[C@H](Cc2c[nH]c4ccccc24)NC(=O)[C@H](CCCCN)NC(=O)[C@H](Cc2c[nH]cn2)NC(=O)[C@H]([C@@H](C)O)NC(=O)[C@H](CCCNC(=N)N)NC(=O)[C@H](CO)NC3=O)NC(=O)[C@H](CCCCN)NC(=O)[C@H](CC(=O)O)NC(=O)[C@H](CC(N)=O)NC(=O)[C@H](CC(=O)O)NC(=O)[C@@H]2CCCN2C1=O` (H-DCLGFMRKCIPDNDKCCRPNLVCSRTHKWCKYWF-NH2; disulfide 2-17, 9-23, 16-30), for which the pIC50 is below 5.30.
For the compound `CC[C@H](C)[C@@H]1NC(=O)[C@@H]2CSSC[C@@H]3NC(=O)[C@H](C(C)C)NC(=O)[C@H](CC(C)C)NC(=O)[C@H](CC(N)=O)NC(=O)[C@@H]4CCCN4C(=O)[C@H](CCCNC(=N)N)NC(=O)[C@H](CSSC[C@H](NC(=O)[C@@H](N)CC(=O)O)C(=O)N[C@@H](CC(C)C)C(=O)NCC(=O)N[C@@H](Cc4ccccc4)C(=O)N[C@@H](CCSC)C(=O)N[C@@H](CCCNC(=N)N)C(=O)N[C@@H](CCCCN)C(=O)N2)NC(=O)[C@H](CSSC[C@@H](C(=O)N[C@@H](CCCCN)C(=O)N[C@@H](Cc2ccc(O)cc2)C(=O)N[C@H](C(=O)N[C@@H](Cc2ccccc2)C(N)=O)C(C)C)NC(=O)[C@H](Cc2c[nH]c4ccccc24)NC(=O)[C@H](CCCCN)NC(=O)[C@H](CCCCN)NC(=O)[C@H]([C@@H](C)O)NC(=O)[C@H](CCCNC(=N)N)NC(=O)[C@H](CO)NC3=O)NC(=O)[C@H](CCCCN)NC(=O)[C@H](CC(=O)O)NC(=O)[C@H](CC(N)=O)NC(=O)[C@H](CC(=O)O)NC(=O)[C@@H]2CCCN2C1=O` (H-DCLGFMRKCIPDNDKCCRPNLVCSRTKKWCKYVF-NH2; disulfide 2-17, 9-23, 16-30), the pIC50 is below 5.30.
